Converted amounts (≈) assume the structure as drawn. “Also recorded” adds a separate entry of the source. Where two headings read alike, the source gives them in different places.
How the values were obtained:
Format in all cases: cell-based
HeLa cells = assay: cytotoxicity in uninfected HeLa cells; settings: HeLa cell cultures, microscopically detectable alteration of cell morphology
Outline: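 Uninfected HeLa cells were treated with serial dilutions of test compound, run in parallel with the CPE-reduction antiviral assay. Minimum cytotoxic concentration was the lowest concentration causing microscopically detectable alteration of normal cell morphology. CC50 was the 50% cytotoxic concentration, measured as cell viability by the colorimetric formazan-based MTS assay.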

Staphylococcus aureus = assay: MIC by tube dilution, S. aureus; settings: 24 h, read-out: pMICsa (Eq. (1)) Obs.
Outline: (§1)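 Tube-dilution MIC. Test compound was dissolved in DMSO at 100 μg/mL, then serially diluted in double-strength nutrient broth (I.P.). Tubes were incubated at 37 °C for 24 h. MIC was the lowest concentration that inhibited microbial growth. MIC values were converted to pMIC for QSAR.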

Bacillus subtilis = assay: MIC by tube dilution, B. subtilis; settings: 24 h, read-out: pMICbs (Eq. (2)) Obs.
Outline: as §1

Candida albicans = assay: MIC by tube dilution, C. albicans; settings: 48 h
[1] = tested on: S. aureus, B. subtilis, E. coli, C. albicans and A. niger; assay: average antimicrobial activity
Outline: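 Tube-dilution MIC with test compound dissolved in DMSO at 100 μg/mL. Bacteria grew in double-strength nutrient broth at 37 °C for 24 h. C. albicans grew in Sabouraud dextrose broth at 37 °C for 48 h, and A. niger in the same broth at 25 °C for 7 days. MIC was the lowest growth-inhibiting concentration, converted to pMIC. pMICam = mean of the five pMIC values.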

Escherichia coli = assay: MIC by tube dilution, E. coli; settings: 24 h, read-out: pMICec (Eq. (3)) Obs.
Outline: as §1

[2] = tested on: Vesicular stomatitis virus
B. subtilis = assay: MBC determination, B. subtilis; settings: static when MBC 3-fold higher than MIC
Outline: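 100 μL of culture from each tube that stayed clear in the MIC test was subcultured on fresh medium. MBC was the lowest compound concentration producing a 99.9% end-point reduction.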

[3] = read-out: pMICca (Eq. (4)) Obs.
[4] = read-out: pMICam (Eq. (9)) Obs.
[5] = read-out: pMICam MLR (Eq. (10)) Obs.

Nc1ncnc2c1ncn2C[C@H](O)CO [(S)-DHPA, reference compound]
Cytotoxicity Minimum cytotoxic conc. (HeLa cells): >250 µM

CCCCCCCCCCCC(=O)N/N=C/c1ccccc1 [Compound 1]
MIC (Staphylococcus aureus): 41.7 µM (≈ 12.6 µg/mL) | MIC (Bacillus subtilis): 50.1 µM (≈ 15.2 µg/mL) | MIC (Candida albicans; [3]): 61.7 µM (≈ 18.6 µg/mL) | MIC [1, 4]: 50.1 µM (≈ 15.2 µg/mL) | MIC [1, 5]: 50.1 µM (≈ 15.2 µg/mL) | MIC (Escherichia coli): 41.7 µM (≈ 12.6 µg/mL)

CCCCCCCCCCCCCC(=O)N/N=C/c1ccccc1 [Compound 2]
MIC (Staphylococcus aureus): 38 µM (≈ 12.6 µg/mL) | MIC (Bacillus subtilis): 38 µM (≈ 12.6 µg/mL) | MIC (Candida albicans; [3]): 57.5 µM (≈ 19 µg/mL) | MIC [1, 4]: 45.7 µM (≈ 15.1 µg/mL) | MIC [1, 5]: 45.7 µM (≈ 15.1 µg/mL) | MIC (Escherichia coli): 43.7 µM (≈ 14.4 µg/mL)

CCCCCCCCCCCCCCCC(=O)N/N=C/c1ccccc1 [Compound 3]
MIC (Staphylococcus aureus): 34.7 µM (≈ 12.4 µg/mL) | MIC (Bacillus subtilis): 34.7 µM (≈ 12.4 µg/mL) | MIC (Candida albicans; [3]): 17.4 µM (≈ 6.23 µg/mL) | MIC [1, 4]: 38.9 µM (≈ 13.9 µg/mL) | MIC [1, 5]: 38.9 µM (≈ 13.9 µg/mL) | MIC (Escherichia coli): 31.6 µM (≈ 11.3 µg/mL)

CCCCCCCCCCCCCCCCCC(=O)N/N=C/c1ccccc1 [Compound 4]
MIC (Staphylococcus aureus): 32.4 µM (≈ 12.5 µg/mL) | MIC (Bacillus subtilis): 32.4 µM (≈ 12.5 µg/mL) | MIC (Candida albicans; [3]): 8.13 µM (≈ 3.14 µg/mL) | MIC [1, 4]: 24.5 µM (≈ 9.49 µg/mL) | MIC [1, 5]: 24.5 µM (≈ 9.49 µg/mL) | MIC (Escherichia coli): 16.2 µM (≈ 6.27 µg/mL)

C/C=C/C=C/C(=O)N/N=C/c1ccccc1 [Compound 5]
MIC (Staphylococcus aureus): 58.9 µM (≈ 12.6 µg/mL) | MIC (Bacillus subtilis): 58.9 µM (≈ 12.6 µg/mL) | MIC (Candida albicans; [3]): 117 µM (≈ 25.2 µg/mL) | MIC [1, 4]: 58.9 µM (≈ 12.6 µg/mL) | MIC [1, 5]: 58.9 µM (≈ 12.6 µg/mL) | MIC (Escherichia coli): 58.9 µM (≈ 12.6 µg/mL)

O=C(/C=C/c1ccccc1)N/N=C/c1ccccc1 [Compound 6]
MIC (Staphylococcus aureus): 50.1 µM (≈ 12.5 µg/mL) | MIC (Bacillus subtilis): 50.1 µM (≈ 12.5 µg/mL) | MIC (Candida albicans; [3]): 12.6 µM (≈ 3.15 µg/mL) | MIC [1, 4]: 33.1 µM (≈ 8.29 µg/mL) | MIC [1, 5]: 33.1 µM (≈ 8.29 µg/mL) | MIC (Escherichia coli): 50.1 µM (≈ 12.5 µg/mL)

Cc1cccc(C(=O)N/N=C/c2ccccc2)c1 [Compound 7]
MIC (Staphylococcus aureus): 52.5 µM (≈ 12.5 µg/mL) | MIC (Bacillus subtilis): 52.5 µM (≈ 12.5 µg/mL) | MIC (Candida albicans; [3]): 13.2 µM (≈ 3.14 µg/mL) | MIC [1, 4]: 34.7 µM (≈ 8.26 µg/mL) | MIC [1, 5]: 34.7 µM (≈ 8.26 µg/mL) | MIC (Escherichia coli): 52.5 µM (≈ 12.5 µg/mL)

Cc1ccc(C(=O)N/N=C/c2ccccc2)cc1 [Compound 8]
MIC (Staphylococcus aureus): 52.5 µM (≈ 12.5 µg/mL) | MIC (Bacillus subtilis): 52.5 µM (≈ 12.5 µg/mL) | MIC (Candida albicans; [3]): 45.7 µM (≈ 10.9 µg/mL) | MIC [1, 4]: 38.9 µM (≈ 9.27 µg/mL) | MIC [1, 5]: 38.9 µM (≈ 9.27 µg/mL) | MIC (Escherichia coli): 52.5 µM (≈ 12.5 µg/mL)

COc1cc(OC)cc(C(=O)N/N=C/c2ccccc2)c1 [Compound 9]
MIC (Staphylococcus aureus): 43.7 µM (≈ 12.4 µg/mL) | MIC (Bacillus subtilis): 43.7 µM (≈ 12.4 µg/mL) | MIC (Candida albicans; [3]): 11 µM (≈ 3.12 µg/mL) | antiviral activity against Vesicular stomatitis virus (VSV), in words [2]: active; also recorded: antiviral potential | MIC [1, 4]: 28.8 µM (≈ 8.2 µg/mL) | MIC [1, 5]: 28.8 µM (≈ 8.2 µg/mL) | Cytotoxicity Minimum cytotoxic conc. (HeLa cells): 100 µg/mL | MIC (Escherichia coli): 43.7 µM (≈ 12.4 µg/mL)

O=C(N/N=C/c1ccccc1)c1cc([N+](=O)[O-])cc([N+](=O)[O-])c1 [Compound 10]
MIC (Staphylococcus aureus): 39.8 µM (≈ 12.5 µg/mL) | MIC (Bacillus subtilis): 39.8 µM (≈ 12.5 µg/mL) | MIC (Candida albicans; read-out: pMICca): 20 µM (≈ 6.27 µg/mL) | MIC (Candida albicans; [3]): 20 µM (≈ 6.27 µg/mL) | MIC [1, 4]: 30.2 µM (≈ 9.49 µg/mL) | MIC [1, 5]: 30.2 µM (≈ 9.49 µg/mL) | MIC (Escherichia coli): 39.8 µM (≈ 12.5 µg/mL)

CCCCCCCCCCCC(=O)N/N=C/c1ccccc1Cl [Compound 11]
MIC (Staphylococcus aureus): 37.2 µM (≈ 12.5 µg/mL) | MIC (Bacillus subtilis): 37.2 µM (≈ 12.5 µg/mL) | MIC (Candida albicans; [3]): 18.6 µM (≈ 6.27 µg/mL) | MIC [1, 4]: 27.5 µM (≈ 9.28 µg/mL) | MIC [1, 5]: 27.5 µM (≈ 9.28 µg/mL) | MIC (Escherichia coli): 15.8 µM (≈ 5.34 µg/mL)

CCCCCCCCCCCCCC(=O)N/N=C/c1ccccc1Cl [Compound 12]
MIC (Staphylococcus aureus): 33.9 µM (≈ 12.4 µg/mL) | MIC (Bacillus subtilis): 33.9 µM (≈ 12.4 µg/mL) | MIC (Candida albicans; [3]): 75.9 µM (≈ 27.7 µg/mL) | MIC [1, 4]: 46.8 µM (≈ 17.1 µg/mL) | MIC [1, 5]: 46.8 µM (≈ 17.1 µg/mL) | MIC (Escherichia coli): 33.9 µM (≈ 12.4 µg/mL)

CCCCCCCCCCCCCCCC(=O)N/N=C/c1ccccc1Cl [Compound 13]
MIC (Staphylococcus aureus): 31.6 µM (≈ 12.4 µg/mL) | MIC (Bacillus subtilis): 32.4 µM (≈ 12.7 µg/mL) | MIC (Candida albicans; [3]): 7.94 µM (≈ 3.12 µg/mL) | bacteriostatic/bactericidal action against B. subtilis (B. subtilis): active bactericidal agents | MIC [1, 4]: 26.9 µM (≈ 10.6 µg/mL) | MIC [1, 5]: 26.9 µM (≈ 10.6 µg/mL) | MIC (Escherichia coli): 31.6 µM (≈ 12.4 µg/mL)

CCCCCCCCCCCCCCCCCC(=O)N/N=C/c1ccccc1Cl [Compound 14]
MIC (Staphylococcus aureus): 29.5 µM (≈ 12.4 µg/mL) | MIC (Bacillus subtilis): 29.5 µM (≈ 12.4 µg/mL) | MIC (Candida albicans; [3]): 14.8 µM (≈ 6.23 µg/mL) | bacteriostatic/bactericidal action against B. subtilis (B. subtilis): active bactericidal agents | MIC [1, 4]: 28.8 µM (≈ 12.1 µg/mL) | MIC [1, 5]: 28.8 µM (≈ 12.1 µg/mL) | MIC (Escherichia coli): 29.5 µM (≈ 12.4 µg/mL)

C/C=C/C=C/C(=O)N/N=C/c1ccccc1Cl [Compound 15]
MIC (Staphylococcus aureus): 50.1 µM (≈ 12.5 µg/mL) | MIC (Bacillus subtilis): 50.1 µM (≈ 12.5 µg/mL) | MIC (Candida albicans; [3]): 25.1 µM (≈ 6.25 µg/mL) | MIC [1, 4]: 39.8 µM (≈ 9.9 µg/mL) | MIC [1, 5]: 39.8 µM (≈ 9.9 µg/mL) | MIC (Escherichia coli): 50.1 µM (≈ 12.5 µg/mL)

O=C(/C=C/c1ccccc1)N/N=C/c1ccccc1Cl [Compound 16]
MIC (Staphylococcus aureus): 43.7 µM (≈ 12.4 µg/mL) | MIC (Bacillus subtilis): 43.7 µM (≈ 12.4 µg/mL) | MIC (Candida albicans; read-out: pMICca): 17.4 µM (≈ 4.95 µg/mL) | MIC (Candida albicans; [3]): 17.4 µM (≈ 4.95 µg/mL) | MIC [1, 4]: 30.2 µM (≈ 8.6 µg/mL) | MIC [1, 5]: 30.2 µM (≈ 8.6 µg/mL) | MIC (Escherichia coli): 43.7 µM (≈ 12.4 µg/mL)

Cc1cccc(C(=O)N/N=C/c2ccccc2Cl)c1 [Compound 17]
MIC (Staphylococcus aureus): 45.7 µM (≈ 12.5 µg/mL) | MIC (Bacillus subtilis): 45.7 µM (≈ 12.5 µg/mL) | MIC (Candida albicans; [3]): 45.7 µM (≈ 12.5 µg/mL) | MIC [1, 4]: 42.7 µM (≈ 11.6 µg/mL) | MIC [1, 5]: 42.7 µM (≈ 11.6 µg/mL) | MIC (Escherichia coli): 45.7 µM (≈ 12.5 µg/mL)

Cc1ccc(C(=O)N/N=C/c2ccccc2Cl)cc1 [Compound 18]
MIC (Staphylococcus aureus): 45.7 µM (≈ 12.5 µg/mL) | MIC (Bacillus subtilis): 45.7 µM (≈ 12.5 µg/mL) | MIC (Candida albicans; read-out: pMICca): 24.5 µM (≈ 6.69 µg/mL) | MIC (Candida albicans; [3]): 24.5 µM (≈ 6.69 µg/mL) | MIC [1, 4]: 35.5 µM (≈ 9.68 µg/mL) | MIC [1, 5]: 35.5 µM (≈ 9.68 µg/mL) | MIC (Escherichia coli): 45.7 µM (≈ 12.5 µg/mL)

COc1cc(OC)cc(C(=O)N/N=C/c2ccccc2Cl)c1 [Compound 19]
MIC (Staphylococcus aureus): 38.9 µM (≈ 12.4 µg/mL) | MIC (Bacillus subtilis): 38.9 µM (≈ 12.4 µg/mL) | MIC (Candida albicans; [3]): 9.77 µM (≈ 3.12 µg/mL) | antiviral activity against Vesicular stomatitis virus (VSV), in words [2]: active; also recorded: antiviral potential | MIC [1, 4]: 27.5 µM (≈ 8.78 µg/mL) | MIC [1, 5]: 27.5 µM (≈ 8.78 µg/mL) | Cytotoxicity Minimum cytotoxic conc. (HeLa cells): 100 µg/mL | MIC (Escherichia coli): 38.9 µM (≈ 12.4 µg/mL)

O=C(N/N=C/c1ccccc1Cl)c1cc([N+](=O)[O-])cc([N+](=O)[O-])c1 [Compound 20]
MIC (Staphylococcus aureus): 35.5 µM (≈ 12.4 µg/mL) | MIC (Bacillus subtilis): 35.5 µM (≈ 12.4 µg/mL) | MIC (Candida albicans; [3]): 8.91 µM (≈ 3.11 µg/mL) | MIC [1, 4]: 25.1 µM (≈ 8.76 µg/mL) | MIC [1, 5]: 25.1 µM (≈ 8.76 µg/mL) | MIC (Escherichia coli): 35.5 µM (≈ 12.4 µg/mL)

NC(=O)c1ncn([C@@H]2O[C@H](CO)[C@@H](O)[C@H]2O)n1 [Ribavirin, reference compound]
Cytotoxicity Minimum cytotoxic conc. (HeLa cells): >250 µM

Reference: publication PMC7127590 (European Journal of Medicinal Chemistry, 2010)
